Results: ChEMBL document CHEMBL1287702, “Synthesis, cytotoxicity, and structure-activity relationship (SAR) studies of andrographolide analogues as anti-cancer agent” (Bioorg Med Chem Lett, 2010)
Active and inactive are the calls of the source. No cut-off for these calls is given here.

How the values were obtained:
U-937 [1] = test: Antiproliferative activity against human U937 cells assessed as growth inhibition after 48 hrs by MTS-PMS assay; format: functional, cell-based
Outline: (§1)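 Cells at 2.5-5.0 × 10^4 per 200 µL were exposed to compounds (0-50 µM) for 48 h at 37 °C, 5% CO₂. MTS (2.0 mg/ml) and PMS (0.92 mg/ml), mixed 10:1, were added for 3 h at 37 °C, and A490 was read. Background was subtracted, viability was taken as a % of untreated, and IC50 was found by graphic extrapolation.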

THP-1 = test: Antiproliferative activity against human THP1 cells assessed as growth inhibition after 48 hrs by MTS-PMS assay; format: functional, cell-based; outline: as §1
K562 = test: Antiproliferative activity against human K562 cells assessed as growth inhibition after 48 hrs by MTS-PMS assay; format: functional, cell-based; outline: as §1
[2] = Antiproliferative activity against human L-132 cells assessed as growth inhibition after 48 hrs by MTS-PMS assay; format: cell-based, L132; outline: as §1
[3] = Antiproliferative activity against mouse NIH/3T3 cells assessed as growth inhibition after 48 hrs by MTS-PMS assay; format: cell-based, NIH3T3; outline: as §1
U-937 [4] = test: Induction of apoptosis in human U937 cell assessed as early apoptotic cells at IC50 concentration after 24 hrs using Annexin V-FITC staining by flow cytometry relative to untreated control; format: functional
U-937 [5] = test: Induction of apoptosis in human U937 cell assessed as late apoptotic cells at IC50 concentration after 24 hrs using Annexin V-FITC staining by flow cytometry relative to untreated control; format: functional
U-937 [6] = test: Induction of apoptosis in human U937 cell assessed as pre-necrotic cells at IC50 concentration after 24 hrs using Annexin V-FITC staining by flow cytometry relative to untreated control; format: functional
U-937 [7] = test: Induction of apoptosis in human U937 cell assessed as formation of apoptotic bodies with membrane blebbing at IC50 concentration after 24 hrs using Hoechst 33258 staining by confocal microscopic analysis; format: functional, cell-based
[8] = Homo sapiens, U-937, 48 h, read-out: IC50
[9] = Homo sapiens, THP-1, 48 h, read-out: IC50
[10] = Homo sapiens, K562, 48 h, read-out: IC50
[11] = Homo sapiens, L132, 48 h, read-out: IC50
[12] = Mus musculus, NIH3T3, 48 h, read-out: IC50

| SMILES | IC50 (U-937 [1]; [8]) [µM] | IC50 (THP-1; [9]) [µM] | IC50 (K562; [10]) [µM] | IC50 [2, 11] [µM] | IC50 [3, 12] [µM] | IC50 (U-937 [1]; u-937) | other results |
| --- | --- | --- | --- | --- | --- | --- | --- |
| C=C1CC[C@@H]2[C@](C)(CO)[C@H](O)CC[C@@]2(C)[C@@H]1C/C=C1/C(=O)OC[C@H]1OC(=O)CCCC(=O)O | 9.76 | 7.53 | 19.6 | 19.5 | 22.1 |  |  |
| C=C1CC[C@@H]2[C@](C)(CO)[C@H](O)CC[C@@]2(C)[C@@H]1C/C=C1/C(=O)OC[C@H]1OC(=O)c1ccccc1C(=O)O | 6.27 | 5.68 | 41.1 | 10.9 | 8.01 |  |  |
| C=C1CC[C@@H]2[C@](C)(CO)[C@H](O)CC[C@@]2(C)[C@@H]1CCC1C(=O)OC[C@H]1OC(=O)/C=C\C(=O)O (stereo partly specified) |  |  |  |  |  | Not Active | IC50 (THP-1; thp-1): Not Active; IC50 (K562; k562): Not Active; IC50 ([2]; l132): Not Active; IC50 ([3]; nih3t3): Not Active |
| C=C1CC[C@@H]2[C@](C)(CO)[C@H](O)CC[C@@]2(C)[C@@H]1CCC1C(=O)OC[C@H]1OC(=O)CCCC(=O)O (stereo partly specified) |  |  |  |  |  | Not Active | IC50 (THP-1; thp-1): Not Active; IC50 (K562; k562): Not Active; IC50 ([2]; l132): Not Active; IC50 ([3]; nih3t3): Not Active |
| C=C1CC[C@@H]2[C@](C)(CO)[C@H](O)CC[C@@]2(C)[C@@H]1C/C=C1/C(=O)OC[C@H]1O [ANDROGRAPHOLIDE] | 12.9 | 6.69 | 41.9 | 53.8 | 44.5 |  |  |
| C=C1CC[C@@H]2[C@]3(C)COC(C)(C)O[C@@H]3CC[C@@]2(C)[C@@H]1C/C=C1/C(=O)OC[C@H]1OC(=O)/C=C\C(=O)O |  | 14.8 |  | 31.1 |  |  |  |
| C=C1CC[C@@H]2[C@](C)(CO)[C@H](O)CC[C@@]2(C)[C@@H]1CCC1C(=O)OC[C@H]1OC(=O)CCC(=O)O (stereo partly specified) |  |  |  |  |  | Not Active |  |
| C=C1CC[C@@H]2[C@]3(C)COC(C)(C)O[C@@H]3CC[C@@]2(C)[C@@H]1C/C=C1/C(=O)OC[C@H]1OC(=O)c1ccccc1C(=O)O | 14.6 | 12.2 | 26.9 | 18.8 | 16 |  |  |
| C=C1CC[C@@H]2[C@](C)(CO)[C@H](O)CC[C@@]2(C)[C@@H]1CCC1C(=O)OC[C@H]1OC(=O)c1ccccc1C(=O)O (stereo partly specified) |  |  |  |  |  | Not Active | IC50 (THP-1; thp-1): Not Active; IC50 (K562; k562): Not Active; IC50 ([2]; l132): Not Active; IC50 ([3]; nih3t3): Not Active |
| C=C1CC[C@@H]2[C@]3(C)COC(C)(C)O[C@@H]3CC[C@@]2(C)[C@@H]1C/C=C1/C(=O)OC[C@H]1OC(=O)CCC(=O)O | 19.5 | 10 | 31.4 | 21.7 | 36.7 |  |  |
| C=C1CC[C@@H]2[C@]3(C)COC(C)(C)O[C@@H]3CC[C@@]2(C)[C@@H]1C/C=C1/C(=O)OC[C@H]1OC(=O)CCCC(=O)O | 15.6 | 26.2 | 36.5 | 15.1 |  |  |  |
| C=C1CC[C@@H]2[C@](C)(CO)[C@H](O)CC[C@@]2(C)[C@@H]1C/C=C1/C(=O)OC[C@H]1OC(=O)CCC(=O)O | 5.47 | 5.84 | 25.3 | 8.5 | 10.2 |  | Activity (U-937 [4]): 18.77%; Activity (U-937 [5]): 27.25%; Activity (U-937 [6]): 2.51%; Activity (U-937 [7]): Active |
| C=C1CC[C@@H]2[C@](C)(CO)[C@H](O)CC[C@@]2(C)[C@@H]1C/C=C1/C(=O)OC[C@H]1OC(=O)/C=C\C(=O)O | 9.72 | 7.77 | 42 | 12.8 | 11.3 |  |  |
